According to ChEMBL document CHEMBL3826877, “Fatty Acid Amide Hydrolase (FAAH), Acetylcholinesterase (AChE), and Butyrylcholinesterase (BuChE): Networked Targets for the Development of Carbamates as Potential Anti-Alzheimer's Disease Agents” (J Med Chem, 2016):
pIC50: −log10 of the molar value.

Columns and labels:
Cholinesterase [1] = biological target: T1, Cholinesterase (Homo sapiens, UniProt P06276); assay: Inhibition of human serum BuChE using butyrylthiocholine iodide as substrate preincubated for 15 mins followed by substrate addition by Ellman's method
Outline: (§1)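 Ellman assay at 37 °C in 0.1 M phosphate pH 8.0 with 340 µM DTNB, 0.02 U/mL enzyme and 550 µM thiocholine substrate. Enzyme and inhibitor preincubated before substrate: AChE 120 min (one compound 60 min), BuChE 15 or 20 min depending on N-substituent. Non-enzymatic blanks run. […] IC50 by linear regression of % inhibition vs log concentration. Mean of 2-3 independent runs in duplicate.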

Cholinesterase [2] = biological target: T1, Cholinesterase; assay: Inhibition of human serum BuChE assessed as enzyme carbamoylation using butyrylthiocholine iodide as substrate preincubated with enzyme followed by substrate addition by Ellman's method; settings: TDE = time-dependent effect
Acetylcholinesterase [3] = biological target: T2, Acetylcholinesterase (Homo sapiens, UniProt P22303); assay: Inhibition of recombinant human AChE expressed in HEK293 cells using acetylthiocholine iodide as substrate preincubated for 120 mins followed by substrate addition by Ellman's method; outline: as §1
[4] = biological target: T3, Fatty-acid amide hydrolase 1 (Rattus norvegicus, UniProt P97612); assay: Inhibition of FAAH in rat brain membrane using N-arachidonoyl-[14C]-ethanolamine as substrate incubated for 30 mins by scintillation counting method; format: cell membranes
T3 sequence (P97612 whole entry): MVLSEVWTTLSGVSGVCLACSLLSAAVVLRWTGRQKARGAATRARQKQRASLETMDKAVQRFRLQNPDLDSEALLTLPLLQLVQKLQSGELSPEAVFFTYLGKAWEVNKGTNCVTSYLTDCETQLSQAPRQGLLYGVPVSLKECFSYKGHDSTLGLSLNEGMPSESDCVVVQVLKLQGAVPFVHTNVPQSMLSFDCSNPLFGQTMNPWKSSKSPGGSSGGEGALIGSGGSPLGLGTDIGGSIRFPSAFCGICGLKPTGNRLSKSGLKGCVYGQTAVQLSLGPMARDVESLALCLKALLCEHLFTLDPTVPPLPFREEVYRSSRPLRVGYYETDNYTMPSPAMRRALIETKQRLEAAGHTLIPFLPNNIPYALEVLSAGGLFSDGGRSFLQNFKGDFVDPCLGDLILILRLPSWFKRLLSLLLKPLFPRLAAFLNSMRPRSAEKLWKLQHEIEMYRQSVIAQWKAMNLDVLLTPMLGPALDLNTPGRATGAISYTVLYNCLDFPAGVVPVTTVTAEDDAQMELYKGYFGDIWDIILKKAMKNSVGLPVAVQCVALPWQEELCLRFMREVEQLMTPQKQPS
Outline: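 Rat brain 10,000 x g membrane fraction (70 µg/sample) co-incubated with compound and [14C]-AEA diluted with unlabelled AEA in 50 mM Tris-HCl, pH 9.00-10.00, 37 °C, 30 min. Released [14C]-ethanolamine measured by scintillation of the aqueous phase after CHCl3/MeOH 1:1 extraction.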

[5] = biological target: T3, Fatty-acid amide hydrolase 1; assay: Inhibition of FAAH in rat brain membrane using N-arachidonoyl-[14C]-ethanolamine as substrate preincubated for 20 mins followed by substrate addition measured after 30 mins by scintillation counting method; format: cell membranes
Outline: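 Compound preincubated 20 min at 37 °C with rat brain 10,000 x g membranes (70 µg/sample), then [14C]-AEA (diluted with AEA) added in 50 mM Tris-HCl pH 9.00-10.00, 37 °C, 30 min. [14C]-ethanolamine counted by scintillation after CHCl3/MeOH 1:1 extraction.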

Acetylcholinesterase [6] = biological target: T2, Acetylcholinesterase; assay: Inhibition of recombinant human AChE expressed in HEK293 cells assessed as enzyme carbamoylation using acetylthiocholine iodide as substrate preincubated with enzyme followed by substrate addition by Ellman's method; settings: TDE = time-dependent effect
Cholinesterase [7] = biological target: T1, Cholinesterase; assay: Inhibition of human serum BuChE using butyrylthiocholine iodide as substrate preincubated for 20 mins followed by substrate addition by Ellman's method; outline: as §1
SH-SY5Y [8] = assay: Cytotoxicity against human SH-SY5Y assessed as reduction in cell viability at 1 to 50 uM after 24 hrs by MTT assay; format: cell-based
Outline: (§2)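 SH-SY5Y neuroblastoma cells grown in DMEM with 2 mM L-glutamine, penicillin/streptomycin and 10% FBS. Cells seeded and cultured overnight at 37°C, 5% CO2. Compounds in DMSO (final under 0.1%) added for 24 h. MTT 0.5 mg/mL added for 3 h, formazan taken up in isopropanol, absorbance read at 620 nm. Viability given relative to vehicle. Three independent experiments in quadruplicate.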

Homo sapiens [9] = assay: Binding affinity to AChE in human assessed as enzyme reactivation half life at 8 to 40 mg/kg, po; format: functional, organism-based
[10] = biological target: T3, Fatty-acid amide hydrolase 1; assay: Inhibition of FAAH in rat brain membrane at pH 7.4 using N-arachidonoyl-[14C]-ethanolamine as substrate preincubated for 10 mins followed by substrate addition measured after 30 mins by scintillation counting method; format: cell membranes
Outline: (§3)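 Rat brain 10,000 x g membrane fraction (70 µg/sample) in 50 mM Tris-HCl at pH 9.0 or 7.4, preincubated 10 min with compound. [14C]-AEA diluted with AEA then added, reaction run at 37 °C. [14C]-ethanolamine in the aqueous phase after CHCl3/MeOH 1:1 extraction counted by scintillation.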

[11] = biological target: T3, Fatty-acid amide hydrolase 1; assay: Inhibition of FAAH in rat brain membrane at pH 9 using N-arachidonoyl-[14C]-ethanolamine as substrate preincubated for 10 mins followed by substrate addition measured after 30 mins by scintillation counting method; format: cell membranes; outline: as §3
SH-SY5Y [12] = assay: Cytotoxicity against human SH-SY5Y assessed as reduction in cell viability at 50 uM after 24 hrs by MTT assay; format: cell-based; outline: as §2
SH-SY5Y [13] = assay: Cytotoxicity against human SH-SY5Y assessed as reduction in cell viability at 1 to 25 uM after 24 hrs by MTT assay; format: cell-based; outline: as §2
Acetylcholinesterase [14] = biological target: T2, Acetylcholinesterase; assay: Inhibition of recombinant human AChE expressed in HEK293 cells assessed as pseudo-first order rate constant for enzyme carbamoylation using acetylthiocholine iodide as substrate preincubated for 15 to 120 mins followed by substrate addition by Ellman's method
Outline: (§4)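 Stopped-time assay at pH 8.0, 37 °C, five inhibitor concentrations. AChE: 16.7-167.5 nM, residual activity read at 15, 30, 60, 90 and 120 min. BuChE: 0.46-4.58 nM, read at […], 2, 5, 10, 15 and 30 min. Activities corrected against an uninhibited control at each time. R = R0·exp(−kobs·t)+R∞ fitted to give kobs. k3 obtained from a double-reciprocal plot of kobs vs [I].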

Acetylcholinesterase [15] = biological target: T2, Acetylcholinesterase; assay: Inhibition of recombinant human AChE expressed in HEK293 cells using acetylthiocholine iodide as substrate preincubated for 60 mins followed by substrate addition by Ellman's method; outline: as §1
Cholinesterase [16] = biological target: T1, Cholinesterase; assay: Inhibition of human serum BuChE assessed as pseudo-first order rate constant for enzyme carbamoylation using butyrylthiocholine iodide as substrate preincubated for 2 to 30 mins followed by substrate addition by Ellman's method; outline: as §4
Homo sapiens [17] = assay: Binding affinity to AChE in human assessed as enzyme reactivation half life at 1.5 mg/kg, iv dosed over 60 mins infusion; format: functional, organism-based

T2 sequence (P22303 whole entry): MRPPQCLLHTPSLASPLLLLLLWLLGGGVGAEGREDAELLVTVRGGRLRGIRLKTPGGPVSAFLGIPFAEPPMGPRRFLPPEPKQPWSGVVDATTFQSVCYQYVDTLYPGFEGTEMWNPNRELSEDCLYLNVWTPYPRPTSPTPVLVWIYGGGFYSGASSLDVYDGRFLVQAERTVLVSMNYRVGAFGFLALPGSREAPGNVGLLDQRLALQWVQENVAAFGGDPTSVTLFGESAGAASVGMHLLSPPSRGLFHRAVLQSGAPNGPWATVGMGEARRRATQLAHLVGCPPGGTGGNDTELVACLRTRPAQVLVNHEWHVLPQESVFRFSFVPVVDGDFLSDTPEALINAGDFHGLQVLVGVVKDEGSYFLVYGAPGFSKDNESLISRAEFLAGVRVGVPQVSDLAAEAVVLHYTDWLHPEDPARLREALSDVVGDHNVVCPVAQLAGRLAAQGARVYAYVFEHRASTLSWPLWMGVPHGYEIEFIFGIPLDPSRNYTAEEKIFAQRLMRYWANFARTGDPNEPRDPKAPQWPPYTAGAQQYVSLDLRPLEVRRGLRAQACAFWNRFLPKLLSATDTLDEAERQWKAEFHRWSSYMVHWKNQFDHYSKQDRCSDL
T1 sequence (P06276 whole entry): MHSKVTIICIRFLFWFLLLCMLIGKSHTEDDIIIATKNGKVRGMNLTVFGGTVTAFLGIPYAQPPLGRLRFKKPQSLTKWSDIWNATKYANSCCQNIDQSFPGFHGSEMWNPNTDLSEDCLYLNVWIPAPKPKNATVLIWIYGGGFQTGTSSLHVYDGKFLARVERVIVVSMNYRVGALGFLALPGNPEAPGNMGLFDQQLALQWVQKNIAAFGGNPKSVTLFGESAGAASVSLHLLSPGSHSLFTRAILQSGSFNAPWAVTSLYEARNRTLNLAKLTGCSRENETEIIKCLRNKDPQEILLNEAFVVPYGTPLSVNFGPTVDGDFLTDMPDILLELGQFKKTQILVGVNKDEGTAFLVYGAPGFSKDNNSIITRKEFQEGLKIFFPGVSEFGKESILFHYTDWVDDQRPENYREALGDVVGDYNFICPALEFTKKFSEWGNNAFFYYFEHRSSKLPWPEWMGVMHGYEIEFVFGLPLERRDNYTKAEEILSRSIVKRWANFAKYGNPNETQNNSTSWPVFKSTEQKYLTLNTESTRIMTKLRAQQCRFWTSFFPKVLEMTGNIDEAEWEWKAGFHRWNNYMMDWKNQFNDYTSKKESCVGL

Structure (SMILES) | pIC50 (Cholinesterase [1]) | inhibition (Cholinesterase [2]) | pIC50 (Acetylcholinesterase [3]) | pIC50 [4] | pIC50 [5] | inhibition (Acetylcholinesterase [6]) | pIC50 (Cholinesterase [7]) | further results
CN(CCCOc1ccc2cc(-c3ccccc3)c(=O)oc2c1)Cc1cccc(OC(=O)NCCCCCc2ccccc2)c1 | 8.69 | tde | 6.90 | 5.73 | 6.60 | tde |  | 
CCCCCCCNC(=O)Oc1cccc(-n2cc(COc3ccc4ccc(=O)oc4c3)nn2)c1 |  |  | 6.15 | 7.21 | 7.80 |  | 7.15 | Activity (SH-SY5Y [8]): Non-toxic
COc1ccc(-c2cc3cc(OCCCN(C)Cc4cccc(OC(=O)NCCCCCc5ccccc5)c4)ccc3oc2=O)cc1 | 8.94 | tde | 6.75 | 5.55 | 6.68 | tde |  | 
CCCCCCCNC(=O)Oc1cccc(CN(C)CCCCCOc2ccc3ccc(=O)oc3c2)c1 |  | tde | 7.95 | 5.89 | 6.62 | tde | 9.10 | 
NC(=O)c1cccc(-c2cccc(OC(=O)NC3CCCCC3)c2)c1 [URB-597] |  |  |  |  |  |  |  | Activity (SH-SY5Y [8]): Non-toxic
O=C(NCCCCCc1ccccc1)Oc1cccc(Cn2cc(COc3ccc4ccc(=O)oc4c3)nn2)c1 | 7.37 |  | 6.04 | 6.80 | 7.55 |  |  | 
CCCCCCCNC(=O)Oc1ccc(Cn2cc(COc3ccc4ccc(=O)oc4c3)nn2)cc1 |  |  | 6.67 | 6.45 | 7.26 |  | 7.80 | 
CN(CCCOc1ccc2ccc(=O)oc2c1)Cc1cccc(OC(=O)NCCCCCCc2ccccc2)c1 | 8.55 | tde | 6.96 | 5.75 | 6.28 | tde |  | 
Cc1cc(=O)oc2cc(OCCCN(C)Cc3cccc(OC(=O)NCCCCCc4ccccc4)c3)ccc12 | 8.56 | tde | 7.09 | 6.34 | 6.87 | tde |  | 
O=C(NCCCCCc1ccccc1)Oc1cccc(-n2cc(COc3ccc4ccc(=O)oc4c3)nn2)c1 | 7.82 |  | 5.93 | 6.68 | 7.35 |  |  | 
COc1ccc(-c2cc3ccc(OCCCN(C)Cc4cccc(OC(=O)NCCCCCc5ccccc5)c4)cc3oc2=O)cc1 | 8.89 | tde | 6.51 | 5.63 | 6.49 | tde |  | 
CCCCCCCNC(=O)Oc1cccc(CN(C)CCCCCOc2ccc3c(c2)Oc2ncccc2C3)c1 |  | tde | 8.16 | 5.66 | 6.75 | tde | 9.28 | 
CCCCCCCNC(=O)Oc1cccc(CN(C)CCCOc2ccc3c(=O)c4cccnc4oc3c2)c1 |  | tde | 7.89 | 5.50 | 6.69 | tde | 9.16 | 
CCCCCCCNC(=O)Oc1cccc(Cn2cc(COc3ccc4ccc(=O)oc4c3)nn2)c1 |  |  | 5.98 | 6.96 | 7.49 |  | 7.11 | 
O=C(NCCCCCc1ccccc1)Oc1ccc(-n2cc(COc3ccc4ccc(=O)oc4c3)nn2)cc1 | 5.91 |  | 4.32 | 6.63 | 7.36 |  |  | 
CCCCCCCNC(=O)Oc1cccc(CN(C)CCCOc2ccc3c4c(c(=O)oc3c2)CCCC4)c1 |  | tde | 7.67 | 5.60 | 6.51 | tde | 9.57 | 
CCCCCCCNC(=O)Oc1ccc2c(c1)[C@]1(C)CCN(C)[C@@H]1N2C |  |  |  |  |  |  |  | T1/2 (Homo sapiens [9]): 10 h
CCCCCCCNC(=O)Oc1ccc(-n2cc(COc3ccc4ccc(=O)oc4c3)nn2)cc1 |  |  | 3.80 | 6.78 | 7.67 |  | 3.91 | 
CN(CCCOc1ccc2c3c(c(=O)oc2c1)CCCC3)Cc1cccc(OC(=O)NCCCCCc2ccccc2)c1 | 8.84 | tde | 7.05 | 5.46 | 5.86 | tde |  | 
CN(CCCOc1ccc2ccc(=O)oc2c1)Cc1cccc(OC(=O)NCCCCCc2ccccc2)c1 |  | tde |  |  |  | tde |  | pIC50 [10]: 5.39; Activity (SH-SY5Y [8]): Non-toxic; pIC50 [11]: 6.74
CCCCCCCNC(=O)Oc1cccc(CN(C)CCCOc2ccc3ccc(=O)oc3c2)c1 |  |  | 7.43 | 6.79 | 7.55 |  | 8.87 | Activity (SH-SY5Y [12]): Toxic; Activity (SH-SY5Y [13]): Non-toxic
CN(CCCOc1ccc2c(c1)oc(=O)c1ccccc12)Cc1cccc(OC(=O)NCCCCCc2ccccc2)c1 | 8.92 | tde | 6.41 | 5.74 | 6.51 | tde |  | 
CN(CCCCCOc1ccc2ccc(=O)oc2c1)Cc1cccc(OC(=O)NCCCCCc2ccccc2)c1 | 8.91 | tde | 7.06 | 6.10 | 6.92 | tde |  | 
CN(CCCOc1ccc2cc(-c3ccc(Cl)cc3)c(=O)oc2c1)Cc1cccc(OC(=O)NCCCCCc2ccccc2)c1 | 8.45 | tde | 6.05 | 5.83 | 6.58 | tde |  | 
CCCCCCc1ccc(NC(=O)Oc2cccc(CN(C)CCCOc3ccc4ccc(=O)oc4c3)c2)cc1 | 7.49 | tde |  | < 4.30 | < 4.30 | tde |  | K (Acetylcholinesterase [14]): 0.203 min⁻¹; pIC50 (Acetylcholinesterase [15]): 5.42; K (Cholinesterase [16]): 0.461 min⁻¹
CNC(=O)Oc1ccc2c(c1)[C@]1(C)CCN(C)[C@@H]1N2C |  |  |  |  |  |  |  | T1/2 (Homo sapiens [17]): 0.5 h
O=C(NCCCCCc1ccccc1)Oc1ccc(Cn2cc(COc3ccc4ccc(=O)oc4c3)nn2)cc1 | 8.93 |  | 6.59 | 6.95 | 7.55 |  |  | 
